# What was measured:
# Liver microsome [1] = test: Drug level in Sprague-Dawley rat liver microsomes treated with [14C]-rivoglitazone at 20 uM after 2 to 4 hrs by radio-HPLC/LC-MS/MS analysis in presence of UDPGA, UDPGA/SAM and NADPH-generating system; assay type: ADME
# Cytochrome P450 2C8 [2] = target: T1, Cytochrome P450 2C8 (Homo sapiens, UniProt P10632); test: Activity of human CYP2C8 expressed in microsomes isolated from baculovirus infected insect cell assessed as enzyme-mediated compound formation treated with [14C]-rivoglitazone at 20 uM after 2 hrs by radio-HPLC/LC-MS/MS analysis in presence of NADPH-generating system; assay type: ADME
# T1 sequence (P10632 whole entry): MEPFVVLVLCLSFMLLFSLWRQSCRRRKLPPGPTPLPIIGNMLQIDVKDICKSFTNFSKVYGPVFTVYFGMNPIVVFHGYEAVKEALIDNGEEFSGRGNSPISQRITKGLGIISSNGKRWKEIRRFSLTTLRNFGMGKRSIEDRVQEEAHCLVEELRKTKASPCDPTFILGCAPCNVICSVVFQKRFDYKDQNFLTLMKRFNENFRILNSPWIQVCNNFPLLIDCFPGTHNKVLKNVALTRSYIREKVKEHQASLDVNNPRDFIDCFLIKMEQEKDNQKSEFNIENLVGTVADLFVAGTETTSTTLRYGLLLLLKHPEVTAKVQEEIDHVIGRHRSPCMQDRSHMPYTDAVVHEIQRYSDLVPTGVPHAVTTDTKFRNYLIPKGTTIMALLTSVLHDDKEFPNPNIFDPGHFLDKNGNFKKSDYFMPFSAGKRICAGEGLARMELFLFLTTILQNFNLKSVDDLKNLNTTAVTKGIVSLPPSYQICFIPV
# Procedure, shortened: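 Baculovirus/insect-cell microsomes expressing single human CYPs, 1 mg/ml protein, with 50 mM potassium phosphate (pH 7.4) or 100 mM Tris-HCl (pH 7.5). NADPH-generating system: 2 mM NADP⁺, 20 mM glucose 6-phosphate, 2 units/ml G6PDH, 10 mM MgCl₂. [¹⁴C]rivoglitazone at 20 μM, 2 h at 37°C with shaking. Control used insect-cell control supersomes. Stopped with acetonitrile; supernatant concentrated under nitrogen; metabolites analysed by radio-HPLC, LC-MS and LC-MS/MS.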
# [3] = Drug metabolism in human hepatocytes assessed as formation of (2S,3S,4S,5R,6R)-3,4,5-trihydroxy-6-(5-(4-((6-methoxy-1-methyl-1H-benzo[d]imidazol-2-yl)methoxy)benzyl)-2,4-dioxothiazolidin-3-yl)tetrahydro-2H-pyran-2-carboxylic acid at 30 uM after 3 hrs by radio-HPLC/LC-MS/MS analysis; assay type: ADME, cell-based, Hepatocyte
# [4] = target: T2, UDP-glucuronosyltransferase 1A8 (Homo sapiens, UniProt Q9HAW9); test: Activity of human UGT1A8 expressed in microsomes isolated from baculovirus infected insect cell assessed as enzyme-mediated 2-mercapto-3-(4-((6-methoxy-1-methyl-1H-benzo[d]imidazol-2-yl)methoxy)phenyl)propanoic acid formation at 20 uM after 4 hrs by radio-HPLC/LC-MS/MS analysis in presence of UDPGA; assay type: ADME
# T2 sequence (Q9HAW9 whole entry): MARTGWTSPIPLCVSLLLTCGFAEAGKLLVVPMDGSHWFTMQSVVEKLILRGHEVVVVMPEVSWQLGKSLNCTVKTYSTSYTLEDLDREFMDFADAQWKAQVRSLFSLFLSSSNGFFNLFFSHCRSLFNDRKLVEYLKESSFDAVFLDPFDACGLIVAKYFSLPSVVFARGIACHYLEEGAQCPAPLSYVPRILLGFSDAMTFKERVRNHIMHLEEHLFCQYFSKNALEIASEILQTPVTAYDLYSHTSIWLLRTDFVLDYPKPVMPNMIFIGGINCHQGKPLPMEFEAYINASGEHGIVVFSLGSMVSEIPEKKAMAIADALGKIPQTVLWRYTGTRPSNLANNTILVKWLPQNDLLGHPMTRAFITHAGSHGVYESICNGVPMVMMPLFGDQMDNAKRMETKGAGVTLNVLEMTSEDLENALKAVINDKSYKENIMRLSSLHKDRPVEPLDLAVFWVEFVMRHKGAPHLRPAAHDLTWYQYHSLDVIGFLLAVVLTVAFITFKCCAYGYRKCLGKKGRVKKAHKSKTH
# Liver microsome [5] = test: Drug metabolism in human liver microsomes assessed as formation of 5-(4-((6-methoxy-1H-benzo[d]imidazol-2-yl)methoxy)benzyl)thiazolidine-2,4-dione at 20 uM after 2 hrs by radio-HPLC/LC-MS/MS analysis in presence of NADPH-generating system and NADPH-generating system/SAM; assay type: ADME
# [6] = Drug metabolism in human hepatocytes assessed as formation of 3-(4-((6-methoxy-1-methyl-1H-benzo[d]imidazol-2-yl)methoxy)phenyl)-2-(methylsulfonyl)propanamide at 30 uM after 3 hrs by radio-HPLC/LC-MS/MS analysis in presence of NADPH-generating system/SAM; assay type: ADME, cell-based, Hepatocyte
# [7] = target: T3, UDP-glucuronosyltransferase 1A3 (Homo sapiens, UniProt P35503); test: Activity of human UGT1A3 expressed in microsomes isolated from baculovirus infected insect cell assessed as enzyme-mediated 3-(4-((6-methoxy-1-methyl-1H-benzo[d]imidazol-2-yl)methoxy)phenyl)-2-(methylthio)propanoic acid formation at 20 uM after 4 hrs by radio-HPLC/LC-MS/MS analysis in presence of NADPH-generating system/SAM and UDPGA/SAM in presence of UDPGA and UDPGA/SAM; assay type: ADME
# T3 sequence (P35503 whole entry): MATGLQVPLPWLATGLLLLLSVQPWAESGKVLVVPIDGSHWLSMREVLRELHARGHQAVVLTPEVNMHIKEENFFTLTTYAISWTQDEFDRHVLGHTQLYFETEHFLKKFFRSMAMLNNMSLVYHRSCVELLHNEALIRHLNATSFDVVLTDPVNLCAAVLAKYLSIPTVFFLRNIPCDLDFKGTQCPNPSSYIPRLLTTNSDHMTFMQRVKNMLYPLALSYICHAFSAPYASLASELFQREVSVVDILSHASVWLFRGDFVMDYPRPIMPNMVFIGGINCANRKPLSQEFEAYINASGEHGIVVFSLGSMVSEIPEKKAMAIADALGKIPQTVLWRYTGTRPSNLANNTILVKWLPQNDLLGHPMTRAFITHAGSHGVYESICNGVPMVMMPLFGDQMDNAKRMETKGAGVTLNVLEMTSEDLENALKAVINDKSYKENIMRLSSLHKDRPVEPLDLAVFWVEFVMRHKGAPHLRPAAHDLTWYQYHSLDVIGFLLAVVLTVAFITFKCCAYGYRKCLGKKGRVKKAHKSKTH
# Cytochrome P450 2C9 = Cytochrome P450 2C9 (Homo sapiens, UniProt P11712); test: Activity of human CYP2C9 expressed in microsomes isolated from baculovirus infected insect cell assessed as enzyme-mediated 3-(4-((6-methoxy-1-methyl-1H-benzo[d]imidazol-2-yl)methoxy)phenyl)-2-(methylsulfonyl)propanamide formation at 20 uM after 2 hrs by radio-HPLC/LC-MS/MS analysis in presence of NADPH-generating system/SAM; assay type: ADME
# Cytochrome P450 2C8 [8] = target: T1, Cytochrome P450 2C8; test: Activity of human CYP2C8 expressed in microsomes isolated from baculovirus infected insect cell assessed as enzyme-mediated 3-(4-((6-methoxy-1-methyl-1H-benzo[d]imidazol-2-yl)methoxy)phenyl)-2-(methylsulfinyl)propanamide formation at 20 uM after 2 hrs by radio-HPLC/LC-MS/MS analysis in presence of NADPH-generating system/SAM; assay type: ADME
# [9] = Drug metabolism in human hepatocytes assessed as formation of 2-mercapto-3-(4-((6-methoxy-1-methyl-1H-benzo[d]imidazol-2-yl)methoxy)phenyl)propanoic acid at 30 uM after 3 hrs by radio-HPLC/LC-MS/MS analysis in presence of UDPGA, UDPGA/SAM and NADPH-generating system; assay type: ADME, cell-based, Hepatocyte
# Chain of Cytochrome P450 2C9 (P11712 whole entry): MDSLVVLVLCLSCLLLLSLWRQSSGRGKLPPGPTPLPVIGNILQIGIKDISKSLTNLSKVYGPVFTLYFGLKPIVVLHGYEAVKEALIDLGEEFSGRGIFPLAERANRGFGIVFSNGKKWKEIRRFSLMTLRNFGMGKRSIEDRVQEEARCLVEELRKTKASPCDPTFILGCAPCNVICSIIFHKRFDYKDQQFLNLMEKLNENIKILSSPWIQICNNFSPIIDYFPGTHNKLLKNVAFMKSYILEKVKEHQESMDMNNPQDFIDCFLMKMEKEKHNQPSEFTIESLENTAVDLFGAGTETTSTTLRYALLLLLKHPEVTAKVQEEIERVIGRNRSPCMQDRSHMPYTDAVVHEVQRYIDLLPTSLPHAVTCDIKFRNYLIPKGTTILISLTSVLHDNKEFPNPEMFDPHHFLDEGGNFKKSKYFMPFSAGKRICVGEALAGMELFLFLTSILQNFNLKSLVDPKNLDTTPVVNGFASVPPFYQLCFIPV
Drug metabolism (Liver microsome [1]),Drug metabolism (Cytochrome P450 2C8 [2]),Drug metabolism [3],Drug metabolism [4],Drug metabolism (Liver microsome [5]),Drug metabolism [6],Drug metabolism [7],Drug metabolism (Cytochrome P450 2C9),Drug metabolism (Cytochrome P450 2C8 [8]),Drug metabolism [9],Structure (SMILES)
metabolite_detected,metabolite_detected,,,,,,,,,COc1ccc2nc(COc3ccc(CC(S)C(=O)O)cc3)n(C)c2c1 (stereo not given)
,,metabolite_detected,metabolite_not_detected,metabolite_detected,metabolite_detected,metabolite_not_detected,metabolite_not_detected,metabolite_not_detected,metabolite_not_detected,COc1ccc2nc(COc3ccc(C[14CH]4SC(=O)NC4=O)cc3)n(C)c2c1.Cl (racemic)
